Laboratory results from ChEMBL document CHEMBL1137629, “Antiproliferative effect of dihydroxyacetone on Trypanosoma brucei bloodstream forms: cell cycle progression, subcellular alterations, and cell death” (Antimicrob Agents Chemother, 2007).
Calls of active or inactive are those of the source. The calls are words filed in the database; no cut-off is given here.

Legend:
Trypanosoma brucei [1] = experiment: Trypanocidal activity against Trypanosoma brucei bloodstream form assessed as induction of autophagy at 5 uM after 24 hrs by transmission electron microscopy; assay type: functional, organism-based
Procedure, shortened: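 Autophagy positive control. Bloodstream forms treated with 5 μM rapamycin (from a 50 mM ethanol stock), processed by glutaraldehyde/osmium fixation, uranyl acetate staining, resin embedding and sectioning for transmission electron microscopy.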

Trypanosoma brucei [2] = experiment: Induction of apoptosis-like programmed cell death in Trypanosoma brucei bloodstream form assessed as loss of mitochondrial-membrane potential at 100 nM after 24 hrs by TMRE staining; assay type: functional
Procedure, shortened: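 T. brucei MITat 1.2 (EATRO 427) bloodstream forms were grown axenically at 37°C, 5% CO₂ and exposed to DHA for 24 h. Cells at 10⁶/ml were stained with 25 nM TMRE in culture medium for 30 min at 37°C and read at once by flow cytometry. Depolarization control: valinomycin 100 nM. Lower fluorescence signifies lost membrane potential.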

Structure (SMILES)	Activity (Trypanosoma brucei [1])	Activity (Trypanosoma brucei [2]) [%]
CO[C@H]1C[C@@H]2CC[C@@H](C)[C@@](O)(O2)C(=O)C(=O)N2CCCC[C@H]2C(=O)O[C@H]([C@H](C)C[C@@H]2CC[C@@H](O)[C@H](OC)C2)CC(=O)[C@H](C)/C=C(\C)[C@@H](O)[C@@H](OC)C(=O)[C@H](C)C[C@H](C)/C=C/C=C/C=C/1C	Active	
CC(C)[C@@H]1NC(=O)[C@H](C)OC(=O)[C@@H](C(C)C)NC(=O)[C@@H](C(C)C)OC(=O)[C@H](C(C)C)NC(=O)[C@H](C)OC(=O)[C@@H](C(C)C)NC(=O)[C@@H](C(C)C)OC(=O)[C@H](C(C)C)NC(=O)[C@H](C)OC(=O)[C@@H](C(C)C)NC(=O)[C@@H](C(C)C)OC1=O [VALINOMYCIN]		97.3
